M1 antagonist – blocks the rat M1 muscarinic receptor response to acetylcholine; CHO-M1 cells, Fluo-4 calcium, ACh EC80 antagonist mode; hits give low values; P08482; B-score at 10 µM; 64,000 tested, 3.4% active;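 active means calcium fluorescence response, raw or row-and-column corrected B-score, differing from the plate sample mean either way at a set confidence level, mostly lower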
Target sequence (P08482 whole entry, looked up): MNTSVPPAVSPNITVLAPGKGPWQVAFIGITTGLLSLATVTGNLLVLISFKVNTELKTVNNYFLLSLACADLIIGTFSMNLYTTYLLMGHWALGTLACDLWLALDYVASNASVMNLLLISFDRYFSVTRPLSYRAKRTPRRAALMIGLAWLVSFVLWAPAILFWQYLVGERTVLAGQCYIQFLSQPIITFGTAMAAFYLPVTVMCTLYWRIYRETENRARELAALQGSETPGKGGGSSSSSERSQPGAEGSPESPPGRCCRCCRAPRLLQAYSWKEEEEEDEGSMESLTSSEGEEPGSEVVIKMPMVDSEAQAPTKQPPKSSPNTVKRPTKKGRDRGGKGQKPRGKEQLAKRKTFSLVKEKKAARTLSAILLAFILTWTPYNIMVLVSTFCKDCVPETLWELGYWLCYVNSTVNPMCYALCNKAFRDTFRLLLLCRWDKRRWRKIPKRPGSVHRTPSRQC
Jurkat viability – cytotoxic compounds reducing Jurkat cell viability; inhibition, % at 4 µM; 56,000 tested, 1.2% active; Jurkat E6.1 viability, ATP luminescence, 48 h; AID 463;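 active means inhibition above the mean inhibition of all tested compounds plus 3 SD, cut at about 28% in these data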
M1 ag – agonists of M1 muscarinic receptor; CHO-M1 cells, Fluo-4 calcium fluorescence, agonist mode; hits give high values; B-score at 10 µM; 64,000 tested, 3% active;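 active means fluorescence rise, raw or as B-score row- and column-corrected plate score, outside the 99.7% band of its plate's samples, either direction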
hDAT+cocaine – human DAT dopamine uptake with cocaine, either direction | Q01959 | LLC-PK1 hDAT cells, [14C]-dopamine uptake with cocaine IC80; actives deviate in either direction | B-score at 10 µM | 110,000 tested, 1.3% active | AID 449768;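 active means Z score or B-score, a plate-position-corrected score, falls beyond the plate's 99.7% confidence bounds, in either direction; inactive means both scores lie inside the 99.7% bounds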;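 further: scored against the spread of the other compound wells on the same plate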
D1 allo mod – allosteric modulators of human D1 dopamine receptor | 58,000 tested, 5.9% active | HEK293 D1, CRE-luciferase, dopamine EC30 potentiation; actives deviate in either direction | B-score at 10 µM | P21728;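 active means luminescence count or its row- and column-corrected plate score outside the 99.7% band of the plate's sample wells, on either side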
HEK293 NFkB inh – lowers PMA/ionomycin-induced NF-kB signal in HEK293 cells. HEK-293 NF-kB luciferase reporter, luminescence. inhibition, % at 3 µM. 62,000 tested, 0.21% active. AID 465;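 active means inhibition above the mean of all tested compounds plus 3 SD, cut at about 40% in these data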;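 further: 0% = stimulated DMSO wells and 100% = 10 µM reference inhibitor 5653914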
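System: NF-kB luciferase reporter HEK-293 cells | Replication: Single test | Control set: DMSO vs reference inhibitor | Evaluation: % inhibition | Schedule: 1 h pretreatment, 16 h stimulation, 37 °C | Probe or stimulus: PMA with ionomycin | Compound dosing: One dose, 3 µM | Detection: Luciferase luminescence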
* hit, by the source's call; . = not tested or not shown. Shown are actives, neighbours in structure and some others; about 7.6% of the full set was active somewhere.

SMILES	M1 antagonist	Jurkat viability	M1 ag	hDAT+cocaine	D1 allo mod	HEK293 NFkB inh
CCCCOC(=O)c1ccc(NC(=O)c2nn(C)cc2Br)cc1	.	.	.	0.542	.	.
Cn1nc(-c2ccccc2F)c2cc(C(=O)Nc3ccc4c(c3)OCCO4)sc21	.	.	.	-3.69	.	.
C/C(=N\OCC(=O)N/N=C/c1ccccc1O)c1cccs1	.	.	.	-0.206	.	.
COc1ccc(C(=O)Nc2ccccc2NC(=O)c2ccco2)cc1OC	0.741	.	-0.17	2.77*	.	9.7
O=C(Nc1ccc(/C=C/c2nc3ccccc3o2)cc1)c1ccc(F)cc1	.	.	.	0.484	.	.
Cc1nnc(NCCc2ccccc2)n(N)c1=O	1.55*	-4.8	0.0714	0.761	0.217	10.6
COc1cccc(N2C(=O)C(O)=C(C(C)=O)C2c2ccc(OC)c(OC)c2)c1 (stereo not drawn)	0.567*	.	0.198	0.904	0.553	.
CCC(=O)Nc1ccccc1C(=O)N1CCOCC1	0.457	1.1	-0.0296	-0.0503	-0.303	3.7
Cc1cc(C)nc(NC(=O)c2c(-c3ccccc3Cl)noc2C)n1	-0.13	0.6	-1.4	0.045	-0.65	2.9
CC(=O)Nc1ccc(OCC(O)CN2CCN(c3cccc(Cl)c3)CC2)cc1 (stereo not drawn)	-1.18	-0.9	-0.276	0.86	-3.1*	13.5
Fc1ccc(-c2nnc(NC3=NCCCCC3)o2)cc1	-0.00529	13.8	0.0299	.	-6.59*	26.2
CCOC(=O)CN(C(=O)CSc1nnc(Cc2ccccc2)n1-c1ccc(C)cc1)c1ccccc1	.	.	.	2.7*	.	.
O=C(NCCC1=CCCCC1)C1CCN(c2nc3ccccc3o2)CC1	.	.	.	-0.423	.	.
O=C(Nc1ccc(S(=O)(=O)N2CCc3ccccc32)cc1)c1ccco1	-0.398	11.1	-0.135	-0.694	-4.87*	12.9
COc1ccccc1-c1nnc(SCC(=O)OC(C)C)o1	-0.104	-0.3	-0.476	0.21	-1.19	2.3
CC(C)(C)NC(=O)Nc1ccccc1C(N)=O	-1.83	-10.2	0.156	-0.0161	-4.34*	5.7
Cc1ccc(S(=O)(=O)NC2=NCN(Cc3ccccc3)CN2)cc1	0.0442	-9.7	-0.434	-0.196	.	6.5
c1ccc(CSc2nnc(-c3ccco3)n2Cc2ccco2)cc1	-0.515	.	-0.462	-0.166	-2.19	-5.0
Nc1nc(SCc2ccc(Cl)cc2)[nH]c(=O)c1-c1ccccc1	.	.	.	0.682	.	.
CCCCC(CC)CNC(=O)CCS(=O)(=O)c1cccc2nsnc12 (stereo not drawn)	0.101	.	0.221	0.0779	0.0283	16.9
Cc1cc(NO)nc(-c2ccc(Br)cc2)n1	0.603	33.9*	0.348	0.482	0.82	-19.9
CCN(CC)C(=O)CC(c1ccc(N(C)C)cc1)c1c(OC)cc(OC)c2ccc(=O)oc12 (stereo not drawn)	.	.	.	0.951	.	.
O=C(c1ccccc1F)N1CCN(Cc2ccccc2F)CC1	.	.	.	0.193	.	.
CC(=O)c1cccc(NC(=O)CCS(=O)(=O)c2cccc3nsnc23)c1	.	.	.	2.49*	.	.
COc1ccc(C(=O)Nn2c(SCC(=O)NCc3ccccc3)nc3ccccc3c2=O)cc1	.	.	.	-0.228	.	.
SMILES	M1 antagonist	Jurkat viability	M1 ag	hDAT+cocaine	D1 allo mod	HEK293 NFkB inh
O=C(Nc1ccc(Nc2ccccc2)cc1)c1ccc(Br)o1	-1.12	-4.3	0.263	.	-0.943	-7.8
C#Cc1ccc([C@H]2C=C(C(=O)NCc3nc4ccccc4[nH]3)O[C@@H](OCC)[C@@H]2CCCO)cc1	.	.	.	4.18*	.	.
O=c1nccc(NCc2ccco2)[nH]1	0.102	-0.1	0.00105	0.215	-2.96*	6.1
CCc1cc2c(=O)c(-c3ccc4c(c3)OCCO4)coc2cc1OC(=O)c1ccco1	-0.00042	-12.3	0.0371	1.38	-2.88*	16.3
CCOc1ccc(OCc2cccc(C(=O)N3CCCC3)c2)cc1	0.327	-1.0	1.34	1.95	-3.94*	-2.6
Cc1ccc(C(=O)N2CCN(c3cccc(Cl)c3)CC2)cc1C	-0.126	37.8*	-0.495	0.0364	-0.304	12.2

Bioassay records as filed in PubChem.
